How the values were obtained:
[1] = target: T1, Cytochrome P450 11B1, mitochondrial (Homo sapiens, UniProt P15538); assay: Inhibition of human CYP11B1 expressed in hamster V79MZ cells using [1,2-3H]-11-deoxycorticosterone as substrate after 6 hrs by HPLC analysis; type: cell-based
T1 sequence (P15538 whole entry): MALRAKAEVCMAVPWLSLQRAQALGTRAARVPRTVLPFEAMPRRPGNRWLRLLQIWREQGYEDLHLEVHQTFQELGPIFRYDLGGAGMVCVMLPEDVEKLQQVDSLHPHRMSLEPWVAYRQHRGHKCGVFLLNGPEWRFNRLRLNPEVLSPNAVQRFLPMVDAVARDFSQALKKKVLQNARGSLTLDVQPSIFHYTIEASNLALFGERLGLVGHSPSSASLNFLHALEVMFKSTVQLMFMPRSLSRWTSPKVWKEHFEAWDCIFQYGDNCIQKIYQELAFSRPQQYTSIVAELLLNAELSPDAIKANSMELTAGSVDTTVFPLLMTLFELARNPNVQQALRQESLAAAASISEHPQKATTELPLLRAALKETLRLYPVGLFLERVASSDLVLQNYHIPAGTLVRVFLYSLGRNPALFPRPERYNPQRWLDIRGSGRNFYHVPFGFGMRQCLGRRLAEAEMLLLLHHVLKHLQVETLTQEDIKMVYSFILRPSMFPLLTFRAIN
Method in brief: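 V79MZ cells expressing recombinant human CYP11B1 or CYP11B2, or rat CYP11B1, incubated with [1,2-³H]-11-deoxycorticosterone (100 nM) and inhibitor over a range of concentrations; ketoconazole as reference.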

[2] = Half life in rat liver S9 fractions at 1 uM in presence of NADPH/UDPGA by LC-MS/MS analysis; type: ADME, tissue-based
Method in brief: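 Samples taken at 0, 5, 15 and 60 min, stopped with cold acetonitrile containing internal standard. Remaining parent measured by LC-MS/MS.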

CYP19A1 = target: T2, CYP19A1 (Homo sapiens, UniProt P11511); assay: Inhibition of human placental microsomal CYP19A1 at 2 uM using [1beta-3H]-androstenedione as substrate after 20 mins in presence of NADPH by scintillation spectrometric method relative to control; type: ADME; conditions: placental microsomes, probe [1beta-3H]-androstenedione
T2 sequence (P11511 whole entry): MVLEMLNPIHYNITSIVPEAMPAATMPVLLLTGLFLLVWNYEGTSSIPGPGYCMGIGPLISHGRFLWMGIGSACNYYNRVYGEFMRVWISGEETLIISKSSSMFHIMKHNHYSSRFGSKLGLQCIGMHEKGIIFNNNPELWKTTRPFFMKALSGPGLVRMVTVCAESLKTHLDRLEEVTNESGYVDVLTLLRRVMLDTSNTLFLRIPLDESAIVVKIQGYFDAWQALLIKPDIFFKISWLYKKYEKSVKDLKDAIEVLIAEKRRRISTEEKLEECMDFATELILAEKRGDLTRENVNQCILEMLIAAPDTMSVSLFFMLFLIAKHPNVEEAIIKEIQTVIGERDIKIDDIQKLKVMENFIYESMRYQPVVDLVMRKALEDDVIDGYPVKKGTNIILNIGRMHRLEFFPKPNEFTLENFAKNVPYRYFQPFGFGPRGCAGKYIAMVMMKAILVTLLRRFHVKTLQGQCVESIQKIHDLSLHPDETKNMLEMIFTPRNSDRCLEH
Method in brief: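 Human placental microsomal CYP19A1; [1β-³H]androstenedione (500 nM) as substrate; test compounds at 2 µM; fadrozole and aminoglutethimide as references.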

CYP1A2 = target: T3, CYP1A2 (Homo sapiens, UniProt P05177); assay: Inhibition of recombinant human CYP1A2 expressed in baculovirus infected insect cell microsomes at 1 uM relative to control; type: ADME
T3 sequence (P05177 whole entry): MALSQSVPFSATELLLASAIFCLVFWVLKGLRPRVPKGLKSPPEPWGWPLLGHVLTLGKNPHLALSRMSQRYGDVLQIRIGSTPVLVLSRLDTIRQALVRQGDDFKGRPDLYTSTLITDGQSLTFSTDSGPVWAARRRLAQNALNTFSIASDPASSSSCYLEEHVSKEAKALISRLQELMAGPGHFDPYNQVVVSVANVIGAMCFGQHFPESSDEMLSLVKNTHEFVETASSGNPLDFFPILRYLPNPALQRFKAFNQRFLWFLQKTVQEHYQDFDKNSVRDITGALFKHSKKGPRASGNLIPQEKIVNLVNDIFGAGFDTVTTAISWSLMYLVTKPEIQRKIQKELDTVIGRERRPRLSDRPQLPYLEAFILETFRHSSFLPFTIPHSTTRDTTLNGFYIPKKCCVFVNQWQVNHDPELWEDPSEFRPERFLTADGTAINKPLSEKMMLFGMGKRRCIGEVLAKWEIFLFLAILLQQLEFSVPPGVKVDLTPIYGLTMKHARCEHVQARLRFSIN
Method in brief: (§1)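 Recombinant human CYP1A2, 2B6, 2C9, 2C19, 2D6 and 3A4 in baculovirus-infected insect-cell microsomes, assayed per kit instructions; test compound at 1 µM, percent inhibition.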

CYP2C9 = CYP2C9 (Homo sapiens, UniProt P11712); assay: Inhibition of recombinant human CYP2C9 expressed in baculovirus infected insect cell microsomes at 1 uM relative to control; type: ADME; method in brief: as §1
CYP2C19 = CYP2C19 (Homo sapiens, UniProt P33261); assay: Inhibition of recombinant human CYP2C19 expressed in baculovirus infected insect cell microsomes at 1 uM relative to control; type: ADME; method in brief: as §1
CYP3A4 = CYP3A4 (Homo sapiens, UniProt P08684); assay: Inhibition of recombinant human CYP3A4 expressed in baculovirus infected insect cell microsomes at 1 uM relative to control; type: ADME; method in brief: as §1
Salmonella typhimurium [3] = assay: Mutagenicity in Salmonella typhimurium TA98 up to 100 uM by Ames 2 assay; type: toxicity; conditions: salmonella enterica subsp. enterica serovar typhimurium
Method in brief: (§2)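 AMES II kit with Salmonella typhimurium TA98 and TA7001–TA7006, run with or without rat liver S9 fraction according to the kit instructions.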

Salmonella typhimurium [4] = assay: Mutagenicity in Salmonella typhimurium TA98 up to 100 uM in presence of rat liver S9 fraction by Ames 2 assay; type: toxicity; conditions: salmonella enterica subsp. enterica serovar typhimurium; method in brief: as §2
Salmonella typhimurium [5] = assay: Mutagenicity in Salmonella typhimurium TA7001/7002/7003/7004/7005/7006 up to 100 uM in presence of rat liver S9 fraction by Ames 2 assay; type: toxicity; conditions: salmonella enterica subsp. enterica serovar typhimurium; method in brief: as §2
[6] = Aqueous solubility of the compound in 2% DMSO up to 24 hrs; type: physicochemical
[7] = Plasma concentration in Sprague-Dawley rat at 100 mg/kg, po administered as single dose after 1 hr by HPLC-MS/MS analysis; type: ADME, organism-based
Method in brief: (§3)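 One female Sprague-Dawley rat dosed orally with a suspension in 0.5% porcine gelatin/5% mannitol in water, under 2% isoflurane. Tail-vein blood in citrate; plasma precipitated with acetonitrile containing diphenhydramine internal standard and quantified by HPLC-MS/MS.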

[8] = Plasma concentration in Sprague-Dawley rat at 100 mg/kg, po administered as single dose after 4 hrs by HPLC-MS/MS analysis; type: ADME, organism-based; method in brief: as §3

Chain of CYP2C9 (P11712 whole entry): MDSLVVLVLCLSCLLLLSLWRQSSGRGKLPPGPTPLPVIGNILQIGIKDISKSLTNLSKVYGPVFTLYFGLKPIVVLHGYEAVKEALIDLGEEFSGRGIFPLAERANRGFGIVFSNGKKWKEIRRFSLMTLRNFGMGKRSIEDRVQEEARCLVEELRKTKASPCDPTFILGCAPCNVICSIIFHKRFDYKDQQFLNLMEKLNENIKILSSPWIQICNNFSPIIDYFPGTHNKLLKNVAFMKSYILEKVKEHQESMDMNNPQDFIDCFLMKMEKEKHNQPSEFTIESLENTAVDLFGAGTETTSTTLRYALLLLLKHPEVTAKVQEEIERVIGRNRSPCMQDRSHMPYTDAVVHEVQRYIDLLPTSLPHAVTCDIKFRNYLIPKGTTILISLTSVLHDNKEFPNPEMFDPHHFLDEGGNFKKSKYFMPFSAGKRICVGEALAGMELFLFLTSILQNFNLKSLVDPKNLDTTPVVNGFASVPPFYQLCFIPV
Chain of CYP3A4 (P08684 whole entry): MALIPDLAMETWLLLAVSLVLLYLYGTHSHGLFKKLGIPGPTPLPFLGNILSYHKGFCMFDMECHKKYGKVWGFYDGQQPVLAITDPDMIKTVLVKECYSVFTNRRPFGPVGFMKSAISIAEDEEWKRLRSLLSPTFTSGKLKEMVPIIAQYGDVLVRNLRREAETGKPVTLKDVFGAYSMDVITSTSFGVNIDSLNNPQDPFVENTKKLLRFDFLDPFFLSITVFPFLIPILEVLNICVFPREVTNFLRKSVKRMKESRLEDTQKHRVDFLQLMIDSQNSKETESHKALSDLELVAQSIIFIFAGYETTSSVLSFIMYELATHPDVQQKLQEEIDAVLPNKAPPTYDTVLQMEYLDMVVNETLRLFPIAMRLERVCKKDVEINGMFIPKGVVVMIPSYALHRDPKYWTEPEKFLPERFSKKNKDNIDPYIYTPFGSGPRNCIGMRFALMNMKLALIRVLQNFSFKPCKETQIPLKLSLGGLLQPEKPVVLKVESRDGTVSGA
Chain of CYP2C19 (P33261 whole entry): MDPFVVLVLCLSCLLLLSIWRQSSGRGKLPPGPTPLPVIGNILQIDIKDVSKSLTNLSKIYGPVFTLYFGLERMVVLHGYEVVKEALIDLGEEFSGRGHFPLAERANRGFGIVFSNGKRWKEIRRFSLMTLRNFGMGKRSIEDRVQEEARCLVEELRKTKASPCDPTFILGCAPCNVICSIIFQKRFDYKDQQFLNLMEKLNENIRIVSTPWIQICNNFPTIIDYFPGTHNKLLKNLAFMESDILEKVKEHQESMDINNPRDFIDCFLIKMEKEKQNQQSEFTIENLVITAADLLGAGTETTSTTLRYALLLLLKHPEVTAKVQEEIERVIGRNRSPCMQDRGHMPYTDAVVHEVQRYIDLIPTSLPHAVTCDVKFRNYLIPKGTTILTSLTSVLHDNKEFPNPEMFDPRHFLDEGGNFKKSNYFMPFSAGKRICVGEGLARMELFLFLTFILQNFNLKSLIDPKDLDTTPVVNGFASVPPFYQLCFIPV

Compound | IC50 [1] | half-life at 1 µM [2] | inhibition at 20 min, 2 µM (CYP19A1) | inhibition at 1 µM (CYP1A2) | inhibition at 1 µM (CYP2C9) | inhibition at 1 µM (CYP2C19) | inhibition at 1 µM (CYP3A4) | Activity (Salmonella typhimurium [3]) | Activity (Salmonella typhimurium [4]) | Activity (Salmonella typhimurium [5]) | solubility at 24 h [6] | concentration at 1 h [7] | concentration at 4 h [8]
Cc1cncc(Cc2cc(-c3ccccc3)no2)c1 | 5 nM | 30 min | ≤ 9% | 54% | 28% | 8% | 61% | Non-Toxic | Non-Toxic | Non-Toxic | > 200 µM | 2.5 µM | 0.3 µM
COc1cncc(Cc2cc(-c3ccccc3)no2)c1 | 2 nM | 23 min | ≤ 9% | 23% | 17% | 17% | 33% | Non-Toxic | Non-Toxic | Non-Toxic | > 200 µM | 19.7 µM | 106 µM

Reference: ChEMBL document CHEMBL4014346, “Lead Optimization Generates CYP11B1 Inhibitors of Pyridylmethyl Isoxazole Type with Improved Pharmacological Profile for the Treatment of Cushing's Disease” (J Med Chem, 2017)
